Data: ChEMBL document CHEMBL1158460, “Heterobiaryl human immunodeficiency virus entry inhibitors” (J Med Chem, 2009)

Assays:
[1] = system: Human immunodeficiency virus; assay: Antiviral activity against HIV isolate 584.000 030 by replication assay; assay type: functional, organism-based; conditions: Human immunodeficiency virus 1, isolate 584.000 030
[2] = system: Human immunodeficiency virus; assay: Antiviral activity against HIV isolate 584.000 031 by replication assay; assay type: functional, organism-based; conditions: Human immunodeficiency virus 1, isolate 584.000 031
[3] = system: Human immunodeficiency virus; assay: Antiviral activity against HIV isolate 584.000 066 by replication assay; assay type: functional, organism-based; conditions: Human immunodeficiency virus 1, isolate 584.000 066
[4] = Cytotoxicity against human U87 cells coexpressing CD4, CxCR4 receptors after 72 hrs; assay type: cell-based, U-87MG ATCC; conditions: U87 cells coexpressing CD4 and CXCR4 receptors
[5] = system: Human immunodeficiency virus; assay: Antiviral activity against HIV isolate 584.000 227 by replication assay; assay type: functional, organism-based; conditions: Human immunodeficiency virus 1, isolate 584.000 227
[6] = system: Human immunodeficiency virus 1; assay: Antiviral activity against HIV1 expressed in 293T cells assessed as protection against viral M33 envelope infection in human U87 cells coexpressing CD4, CCR5 receptors after 72 hrs by luciferase reporter gene pseudoviral assay; assay type: functional, organism-based; conditions: Human immunodeficiency virus 1, HEK-293T
Summary of the method: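 Pseudovirions carry an R5-using envelope cloned from a primary virus isolate. Anti-HIV-1 activity was taken as the 50% inhibitory dose against these pseudovirions.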

[7] = system: Human immunodeficiency virus; assay: Antiviral activity against HIV isolate 584.000 060 by replication assay; assay type: functional, organism-based; conditions: Human immunodeficiency virus 1, isolate 584.000 060
[8] = system: Human immunodeficiency virus; assay: Antiviral activity against HIV isolate 584.000 220 by replication assay; assay type: functional, organism-based; conditions: Human immunodeficiency virus 1, isolate 584.000 220
[9] = system: Human immunodeficiency virus; assay: Antiviral activity against HIV isolate 584.000 063 by replication assay; assay type: functional, organism-based; conditions: Human immunodeficiency virus 1, isolate 584.000 063
[10] = system: Human immunodeficiency virus; assay: Antiviral activity against HIV isolate 584.000.098 by replication assay; assay type: functional, organism-based; conditions: Human immunodeficiency virus 1, isolate 584.000.098
[11] = system: Human immunodeficiency virus; assay: Antiviral activity against HIV isolate 584.000 054 by replication assay; assay type: functional, organism-based; conditions: Human immunodeficiency virus 1, isolate 584.000 054
[12] = system: Human immunodeficiency virus; assay: Antiviral activity against HIV isolate 589.000 033 by replication assay; assay type: functional, organism-based; conditions: Human immunodeficiency virus 1, isolate 589.000 033
[13] = Inhibition of HIV1 3B recombinant gp120/sCD4 binding interaction by ELISA
Summary of the method: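 Competitive ELISA of soluble CD4 binding to gp120 from HIV IIIB. Bound CD4 was detected with an anti-CD4 monoclonal antibody, then a peroxidase-labelled anti-mouse antibody. The read-out was the 50% inhibitory dose.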

[14] = system: Human immunodeficiency virus; assay: Antiviral activity against HIV isolate 584.000 058 by replication assay; assay type: functional, organism-based; conditions: Human immunodeficiency virus 1, isolate 584.000 058
[15] = system: Human immunodeficiency virus; assay: Antiviral activity against HIV isolate 584.000 017 by replication assay; assay type: functional, organism-based; conditions: Human immunodeficiency virus 1, isolate 584.000 017

Row | SMILES | IC50 [6] [nM] | IC50 [13] [nM] | CC50 at 72 h [4] [nM] | further results
1 | C[C@@H]1CN(C(=O)c2ccccc2)CCN1C(=O)C(=O)c1ccc(-c2cc[nH]n2)nc1 | 1000 | > 10000 | > 40000 | 
2 | C[C@@H]1CN(C(=O)c2ccccc2)CCN1C(=O)C(=O)c1ccc(-c2ccncc2)cc1 | 2500 |  | > 40000 | 
3 | C[C@@H]1CN(C(=O)c2ccccc2)CCN1C(=O)C(=O)c1ccc(-c2nccs2)cc1 | 630 | > 10000 | > 40000 | 
4 | C[C@@H]1CN(C(=O)c2ccccc2)CCN1C(=O)C(=O)c1ccc(-n2cccn2)cc1 | 1200 | > 7500 | > 40000 | 
5 | Cc1nc(-c2ccc(C(=O)C(=O)N3CCN(C(=O)c4ccccc4)C[C@H]3C)cc2)cs1 | 5400 |  | > 40000 | 
6 | C[C@@H]1CN(C(=O)c2ccccc2)CCN1C(=O)C(=O)c1ccc(N2CCCC2)cc1 | 6700 | > 10000 | > 40000 | 
7 | C[C@@H]1CN(C(=O)c2ccccc2)CCN1C(=O)C(=O)c1ccc(-c2ccccn2)s1 | 13000 |  | > 40000 | 
8 | C[C@@H]1CN(C(=O)c2ccccc2)CCN1C(=O)C(=O)c1ccc(-c2cc[nH]n2)cc1O | 2200 | > 10000 | > 40000 | 
9 | C[C@@H]1CN(C(=O)c2ccccc2)CCN1C(=O)C(=O)c1ccc(-c2cnco2)cc1 | 250 |  | > 40000 | 
10 | CC(=O)c1ccc(-c2ccc(C(=O)C(=O)N3CCN(C(=O)c4ccccc4)C[C@H]3C)cc2)s1 | 1600 |  | > 40000 | 
11 | Cc1cc(-c2ccc(C(=O)C(=O)N3CCN(C(=O)c4ccccc4)C[C@H]3C)cc2)on1 | 330 | > 10000 | > 40000 | 
12 | C[C@@H]1CN(C(=O)c2ccccc2)CCN1S(=O)(=O)c1ccc(-c2cnco2)s1 | 1200 |  | > 40000 | 
13 | COc1cc(C(=O)C(=O)N2CCN(C(=O)c3ccccc3)C[C@H]2C)ccc1-c1cc(C)no1 | 830 | > 10000 | > 40000 | 
14 | C[C@@H]1CN(C(=O)c2ccccc2)CCN1C(=O)C(=O)c1ccc(-c2ncccc2F)cc1 | 2000 |  | > 40000 | 
15 | C[C@@H]1CN(C(=O)c2ccccc2)CCN1C(=O)C(=O)c1ccc(-c2cscn2)cc1 | 420 |  | > 40000 | 
16 | C[C@@H]1CN(C(=O)c2ccccc2)CCN1C(=O)C(=O)c1ccc(-c2ccn[nH]2)cc1Cl | 250 | 4600 | > 40000 | 

Row | SMILES | IC50 [6] [nM] | IC50 [13] [nM] | CC50 at 72 h [4] [nM] | further results
17 | Cc1cc(-c2ccc(C(=O)C(=O)N3CCN(C(=O)c4ccccc4)C[C@H]3C)c(O)c2)on1 | 7300 | > 10000 | > 40000 | 
18 | CNc1cc(-c2cc[nH]n2)ccc1C(=O)C(=O)N1CCN(C(=O)c2ccccc2)C[C@H]1C | > 10000 |  | > 40000 | 
19 | C[C@@H]1CN(C(=O)c2ccccc2)CCN1S(=O)(=O)c1ccc(-c2ccccn2)s1 | 5400 |  | > 40000 | 
20 | C[C@@H]1CN(C(=O)c2ccccc2)CCN1C(=O)C(=O)c1ccc(-c2ccsc2)cc1 | 540 |  | > 40000 | 
21 | C[C@@H]1CN(C(=O)c2ccccc2)CCN1C(=O)C(=O)c1cccc(-c2ccccn2)c1 | 23000 |  | > 40000 | 
22 | C[C@@H]1CN(C(=O)c2ccccc2)CCN1C(=O)C(=O)c1ccc(-c2cncs2)cc1 | 320 |  | > 40000 | 
23 | Cc1ccc(-c2ccc(C(=O)C(=O)N3CCN(C(=O)c4ccccc4)C[C@H]3C)cc2)o1 | 2800 | > 10000 | > 40000 | 
24 | C[C@@H]1CN(C(=O)c2ccccc2)CCN1C(=O)C(=O)c1ccc(N2CCOC2=O)cc1 | 12000 | > 10000 | > 40000 | 
25 | Cc1cc(-c2cc[nH]n2)ccc1C(=O)C(=O)N1CCN(C(=O)c2ccccc2)C[C@H]1C | 1100 | > 10000 | > 40000 | 
26 | C[C@@H]1CN(C(=O)c2ccccc2)CCN1C(=O)C(=O)c1ccc(-c2cccs2)cc1 | 440 |  | > 40000 | 
27 | CC1CN(C(=O)c2ccccc2)CCN1C(=O)C(=O)c1ccc(-c2ccn(C)n2)cc1 (racemic) | 1800 |  | > 40000 | 
28 | CC1CN(C(=O)c2ccccc2)CCN1C(=O)C(=O)c1ccc(-n2nccn2)cc1 (racemic) | 870 | 6200 | > 40000 | 
29 | CC(=O)c1cc(-c2ccc(C(=O)C(=O)N3CCN(C(=O)c4ccccc4)CC3C)cc2)cs1 (racemic) | 910 |  | > 40000 | 
30 | CC1CN(C(=O)c2ccccc2)CCN1C(=O)C(=O)c1ccc(-n2cncn2)cc1 (racemic) | 940 | > 10000 | > 40000 | 
31 | CC1CN(C(=O)c2ccccc2)CCN1C(=O)C(=O)c1ccc(-c2cc(N)ncn2)cc1 (racemic) | 1400 |  | > 40000 | 

Now those with a lower IC50 [6], led by results:

Row | IC50 [6] [nM] | IC50 [13] [nM] | SMILES | CC50 at 72 h [4] [nM] | further results
32 | 26 | 2400 | COc1ncc(OC)c2c(C(=O)C(=O)N3CCN(C(=O)c4ccccc4)CC3)c[nH]c12 | > 40000 | IC50 [1]: 30 nM; IC50 [2]: 240 nM; IC50 [3]: 11 nM; IC50 [5]: 22 nM; IC50 [7]: 14 nM; IC50 [8]: 4 nM; IC50 [9]: 17 nM; IC50 [10]: 425 nM; IC50 [11]: 7130 nM; IC50 [12]: 34 nM; IC50 [14]: 60 nM; IC50 [15]: > 10000 nM
33 | 8 | 930 | COc1ccnc2[nH]cc(C(=O)C(=O)N3CCN(C(=O)c4ccccc4)C[C@H]3C)c12 | > 40000 | IC50 [1]: 29 nM; IC50 [2]: 8020 nM; IC50 [3]: 190 nM; IC50 [5]: 423 nM; IC50 [7]: 24 nM; IC50 [8]: 5 nM; IC50 [9]: 46 nM; IC50 [10]: 394 nM; IC50 [11]: 5530 nM; IC50 [12]: 27 nM; IC50 [14]: 38 nM; IC50 [15]: > 10000 nM
34 | < 5 | 230 | COc1cc(-c2cc(C)no2)ccc1C(=O)C(=O)N1CCN(C(=O)c2ccccc2)C[C@H]1C | > 40000 | IC50 [1]: 13 nM; IC50 [2]: 8980 nM; IC50 [3]: 273 nM; IC50 [5]: 1820 nM; IC50 [7]: 17 nM; IC50 [8]: 3 nM; IC50 [9]: 25 nM; IC50 [10]: 301 nM; IC50 [11]: 3510 nM; IC50 [12]: 11 nM; IC50 [14]: 22 nM; IC50 [15]: > 10000 nM
35 | 46 | 1100 | C[C@@H]1CN(C(=O)c2ccccc2)CCN1C(=O)C(=O)c1ccc(-c2cc[nH]n2)cc1F | > 40000 | 
36 | 130 | > 10000 | Cc1cc(-c2ccc(C(=O)C(=O)N3CCN(C(=O)c4ccccc4)C[C@H]3C)cc2F)on1 | > 40000 | 
37 | < 5 | 236 | C[C@@H]1CN(C(=O)c2ccccc2)CCN1C(=O)C(=O)c1ccc(-c2cnco2)c(Cl)c1 | > 40000 | 
38 | 78 | 5900 | C[C@@H]1CN(C(=O)c2ccccc2)CCN1C(=O)C(=O)c1ccc(-c2cc[nH]n2)cc1N | > 40000 | 
39 | < 5 | 560 | COc1cc(-c2ccn[nH]2)ccc1C(=O)C(=O)N1CCN(C(=O)c2ccccc2)C[C@H]1C | > 40000 | 
40 | 56 | 2500 | COc1cc(C(=O)C(=O)N2CCN(C(=O)c3ccccc3)C[C@H]2C)ccc1-c1cc[nH]n1 | > 40000 | 
41 | 50 | 780 | COc1cc(C(=O)C(=O)N2CCN(C(=O)c3ccccc3)C[C@H]2C)ccc1-c1cnco1 | > 40000 | 
42 | 7 | 215 | COc1cnc(-n2ccnn2)c2[nH]cc(S(=O)(=O)N3CCN(C(=O)c4ccccc4)C[C@H]3C)c12 | > 40000 | 
43 | 35 | 680 | Cc1cc(C(=O)C(=O)N2CCN(C(=O)c3ccccc3)C[C@H]2C)ccc1-c1cc[nH]n1 | > 40000 | 
44 | 160 | 2400 | CC1CN(C(=O)c2ccccc2)CCN1C(=O)C(=O)c1ccc(-c2cc[nH]n2)cc1 (racemic) | > 40000 | 
45 | 110 |  | CC1CN(C(=O)c2ccccc2)CCN1C(=O)C(=O)c1ccc(-c2cnn(C)c2)cc1 (racemic) | > 40000 | 
